Structures are written as SMILES. Calls of active or inactive are those of the source. The calls are words filed in the database; no cut-off is given here. Bounds are passed on as bounds.

For data set [1], the target named is Metabotropic glutamate receptor 4 (Rattus norvegicus, UniProt P31423). Nature of the data set: Positive allosteric modulation of rat mGlu4 receptor expressed in HEK cells co-expressing GIRK1/2 assessed as increase in glutamate-induced thallium flux preincubated for 140 secs followed by glutamate addition and measured after 2.5 mins by FluoZin-2-AM dye based fluorescence assay. It is filed as cell-based. An outline of the steps: (§1)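 HEK cells co-expressing rat mGlu4 and GIRK1/2 were loaded for 1 h at room temperature with FluoZin-2 AM (330 nM final) in HBSS/20 mM HEPES pH 7.4. Compound was incubated 140 s, then thallium buffer with or without agonist was added. Reading continued for 2.5 min at room temperature. Potency was fitted by four-parameter logistic.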
Sequence of Metabotropic glutamate receptor 4 (Rattus norvegicus, UniProt P31423) (P31423 whole entry): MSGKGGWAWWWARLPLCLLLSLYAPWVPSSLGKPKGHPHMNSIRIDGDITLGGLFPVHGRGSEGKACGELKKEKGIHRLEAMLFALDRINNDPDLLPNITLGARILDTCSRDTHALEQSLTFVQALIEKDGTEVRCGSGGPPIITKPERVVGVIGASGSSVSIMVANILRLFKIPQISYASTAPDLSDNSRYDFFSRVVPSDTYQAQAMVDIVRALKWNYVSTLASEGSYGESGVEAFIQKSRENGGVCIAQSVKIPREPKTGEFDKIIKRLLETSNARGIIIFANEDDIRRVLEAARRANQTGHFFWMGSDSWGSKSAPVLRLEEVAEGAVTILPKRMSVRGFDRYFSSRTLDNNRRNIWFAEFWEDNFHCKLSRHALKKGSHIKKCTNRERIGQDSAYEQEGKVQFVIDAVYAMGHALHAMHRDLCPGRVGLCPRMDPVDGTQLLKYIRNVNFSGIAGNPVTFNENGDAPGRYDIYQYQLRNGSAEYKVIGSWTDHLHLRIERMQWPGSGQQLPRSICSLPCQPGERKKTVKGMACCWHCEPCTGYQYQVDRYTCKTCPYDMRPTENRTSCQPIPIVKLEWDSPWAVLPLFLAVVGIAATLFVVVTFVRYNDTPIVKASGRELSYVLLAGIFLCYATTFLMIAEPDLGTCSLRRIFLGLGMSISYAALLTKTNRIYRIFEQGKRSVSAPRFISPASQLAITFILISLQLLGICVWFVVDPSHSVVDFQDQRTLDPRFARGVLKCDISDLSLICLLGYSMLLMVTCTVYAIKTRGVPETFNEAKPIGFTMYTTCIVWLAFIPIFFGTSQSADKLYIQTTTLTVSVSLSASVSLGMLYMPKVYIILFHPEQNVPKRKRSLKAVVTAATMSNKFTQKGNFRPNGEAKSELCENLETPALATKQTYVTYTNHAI

The target of data set [2] is T1, Metabotropic glutamate receptor 4 (Homo sapiens, UniProt Q14833). The data set can be described thus: Positive allosteric modulation of human mGlu4 receptor expressed in CHO cells co-expressing Gqi5 assessed as increase in glutamate-induced calcium mobilization preincubated for 142 secs followed by EC20 glutamate addition and measured after 147 secs by Fluo-4-AM dye based fluorescence assay relative to control. It is filed as functional, cell-based. An outline of the steps:
(§2)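 CHO cells expressing human mGlu4 and Gqi5, plated at 30,000 cells/well and grown overnight at 37 °C, 5% CO2. Cells were loaded with 1 μM Fluo-4 AM for 45 min at 37 °C in HBSS/20 mM HEPES/2.5 mM probenecid. Compounds were run as 10-point, 1:3 dilution series. After 142 s, EC20 glutamate was added; 147 s later, EC80 glutamate. Fluorescence was normalized to the maximal glutamate response. EC50 and %Glu Max were fitted by four-parameter logistic, with maximum normalized to PHCCC.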
On the technique in general: Calcium flux is commonly read through the fluorescence of an indicator in the cells.

Data set [3] deals with T1, Metabotropic glutamate receptor 4. The data set can be described thus: Positive allosteric modulation of human mGlu4 receptor expressed in CHO cells co-expressing Gqi5 assessed as increase in glutamate-induced calcium mobilization preincubated for 142 secs followed by EC20 glutamate addition and subsequent EC80 glutamate addition after 147 secs by Fluo-4-AM dye based fluorescence assay. The class given is functional, cell-based. The gist of the method:
as §2

Data set [4] can be described thus: Fraction unbound in human plasma after 4 hrs by equilibrium dialysis method. It is filed as ADME, cell-free. Background: Equilibrium dialysis compares concentrations on both sides of a semipermeable membrane.
Data set [5] in a line: Drug uptake in rat brain administered as iv cassette dose. To be noted: in vivo. It is filed as ADME, organism-based. An outline of the steps:
(§3)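 Cassette dosing in male Sprague-Dawley rats (~300 g, n = 1 per experiment), with carotid artery and jugular vein catheters. Animals acclimated about one week with food and water ad libitum. Plasma (ng/mL) and brain (ng/g) levels were measured and Kp calculated.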

A short description of data set [6]: Intrinsic clearance in human liver microsomes at 1 uM preincubated for 5 mins followed by NADPH addition measured up to 45 mins by LC-MS/MS analysis. The class given is ADME, Microsome. To be noted: read-out: CLH. An outline of the steps:
(§4)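 Intrinsic and predicted hepatic clearance derived from liver microsome incubations.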
Background: Liver microsomes are a subcellular fraction often used to study metabolism.

Data set [7] is described as follows: Fraction unbound in rat plasma after 4 hrs by equilibrium dialysis method. The class given is ADME, cell-free.
In a further data set the target is T2, Cytochrome P450 1A2 (Homo sapiens, UniProt P05177).
T2 sequence (P05177 whole entry): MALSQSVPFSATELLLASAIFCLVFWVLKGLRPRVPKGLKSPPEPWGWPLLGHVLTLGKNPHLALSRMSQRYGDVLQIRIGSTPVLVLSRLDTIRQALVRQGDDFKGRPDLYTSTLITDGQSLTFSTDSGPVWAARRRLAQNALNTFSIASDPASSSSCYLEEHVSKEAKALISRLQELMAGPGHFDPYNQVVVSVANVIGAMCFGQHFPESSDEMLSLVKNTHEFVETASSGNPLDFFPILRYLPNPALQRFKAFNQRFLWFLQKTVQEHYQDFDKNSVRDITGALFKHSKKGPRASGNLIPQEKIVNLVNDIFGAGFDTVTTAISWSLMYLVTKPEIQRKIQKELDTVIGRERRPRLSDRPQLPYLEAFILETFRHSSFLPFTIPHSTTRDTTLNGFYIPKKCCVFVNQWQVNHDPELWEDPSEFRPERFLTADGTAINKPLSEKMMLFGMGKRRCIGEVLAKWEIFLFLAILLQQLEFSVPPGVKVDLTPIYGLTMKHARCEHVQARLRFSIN
Nature of the data set: Inhibition of CYP1A2 in human liver microsomes using phenacetin as substrate preincubated for 15 mins followed by substrate addition and measured after 8 mins by LC-MS/MS analysis. The class given is ADME. The gist of the method:
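IC50 for CYP1A2 inhibition determined in human liver microsomes using specific probe substrate-metabolite pairs.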

A short description of data set [8]: Brain to plasma partition coefficient, Kp of the compound in rat administered as iv cassette dose. The class given is ADME, organism-based. Particulars: brain and plasma, read-out: Kp. An outline of the steps:
as §3

A short description of data set [9]: Plasma concentration in rat administered as iv cassette dose. It is filed as ADME, organism-based. To be noted: in vivo. The gist of the method: as §3
Data set [10] has as its target Metabotropic glutamate receptor 4 (Rattus norvegicus) (UniProt P31423). Nature of the data set: Positive allosteric modulation of rat mGlu4 receptor expressed in HEK cells co-expressing GIRK1/2 assessed as increase in glutamate-induced thallium flux preincubated for 140 secs followed by glutamate addition and measured after 2.5 mins by FluoZin-2-AM dye based fluorescence assay relative to control. It is filed as cell-based. An outline of the steps: as §1

Data set [11] can be described thus: Intrinsic clearance in rat liver microsomes at 1 uM preincubated for 5 mins followed by NADPH addition measured up to 45 mins by LC-MS/MS analysis. The class given is ADME, Microsome. Particulars: read-out: CLH. An outline of the steps: as §4
For a further data set, the system named is Rattus norvegicus. The data set can be described thus: Reversal of haloperidol-induced catalepsy in Sprague-Dawley rat assessed as decrease in latency to remove forepaws from bar at 10 mg/kg, po administered 30 mins prior to test. The class given is functional, organism-based. The gist of the method:
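Male Sprague-Dawley rats were randomized and given haloperidol 0.75 mg/kg i.p., then 60 min in home cage. Vehicle or compound (10 mg/kg) was given orally 30 min before catalepsy testing, N = 11–12 rats/group. Data analyzed by one-way ANOVA with Dunnett's test versus vehicle + haloperidol.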

Data set [12] is described as follows: Half life in rat administered as iv cassette dose. The class given is ADME, organism-based. To be noted: in vivo. An outline of the steps: (§5)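 IV cassette in male Sprague-Dawley rats (~300 g, n = 1 per experiment), cannulated in carotid artery and jugular vein and acclimated about one week. Plasma clearance, Vss, t1/2 and MRT were derived.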
A short description of data set [13]: Clearance in rat administered as iv cassette dose. The class given is ADME, organism-based. Particulars: in vivo. The gist of the method:
as §5

T1 sequence (Q14833 whole entry): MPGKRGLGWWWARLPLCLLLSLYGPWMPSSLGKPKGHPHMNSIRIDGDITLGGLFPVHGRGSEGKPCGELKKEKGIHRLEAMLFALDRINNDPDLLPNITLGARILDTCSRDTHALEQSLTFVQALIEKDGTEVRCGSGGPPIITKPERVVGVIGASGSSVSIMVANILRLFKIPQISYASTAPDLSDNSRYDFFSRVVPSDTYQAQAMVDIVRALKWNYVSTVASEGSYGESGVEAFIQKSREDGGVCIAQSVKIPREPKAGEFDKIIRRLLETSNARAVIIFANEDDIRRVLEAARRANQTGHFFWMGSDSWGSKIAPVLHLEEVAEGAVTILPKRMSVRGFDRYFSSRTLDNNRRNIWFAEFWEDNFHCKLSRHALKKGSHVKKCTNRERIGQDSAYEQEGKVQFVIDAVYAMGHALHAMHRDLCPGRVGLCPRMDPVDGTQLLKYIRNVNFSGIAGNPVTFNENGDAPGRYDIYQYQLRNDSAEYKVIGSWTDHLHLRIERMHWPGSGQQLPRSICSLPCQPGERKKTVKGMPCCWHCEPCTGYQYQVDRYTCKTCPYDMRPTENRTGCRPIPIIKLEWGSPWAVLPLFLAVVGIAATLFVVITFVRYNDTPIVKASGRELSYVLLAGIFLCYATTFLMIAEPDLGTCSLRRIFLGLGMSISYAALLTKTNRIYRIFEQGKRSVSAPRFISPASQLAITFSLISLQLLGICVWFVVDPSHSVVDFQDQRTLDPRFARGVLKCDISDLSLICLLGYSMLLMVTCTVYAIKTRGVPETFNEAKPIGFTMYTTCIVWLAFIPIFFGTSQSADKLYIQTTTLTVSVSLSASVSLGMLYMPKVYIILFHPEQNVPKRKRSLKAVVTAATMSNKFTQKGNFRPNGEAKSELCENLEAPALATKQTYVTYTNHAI
Sequence of Metabotropic glutamate receptor 4 (Rattus norvegicus) (P31423 whole entry): as the sequence (P31423 whole entry) above

On to `O=C(c1nsc2cc(Nc3n[nH]c4cccnc34)ccc12)N1CCC(F)(F)CC1`, for which the figures for the EC50 in data set [1] and in data set [3] were 0.139 µM and 0.0524 µM, respectively. Moreover, the %max in [2] stood at 71%; in data set [10] it was 103%. Besides, the results for the free fraction (fraction unbound) at 4 h in [4] and in data set [7] were 0.021 and 0.029, respectively. This compound also had a Drug uptake in data set [5] of 35.5 ng/g. Besides, the results for the CLint scaled at 1 µM in data set [6] and in [11] were 54 mL/min/kg and 393 mL/min/kg, respectively. Besides, the IC50 against Cytochrome P450 1A2 is greater than 30 µM. The Kp in data set [8] stood at 0.14. The compound further came in with a Cp in [9] of 249 ng/mL.
Turning to `O=C(NC1CC(F)(F)C1)c1nsc2cc(Nc3n[nH]c4nccnc34)ccc12`, the EC50 in data set [1] stood at 0.0822 µM; in data set [3], 0.026 µM. Moreover, the values for the %max in data set [2] and in data set [10] were 68.1% and 86.6%, respectively. Further, the fraction unbound at 4 h in data set [4] turned out to be 0.004; in [7] it was 0.007. The same compound displayed a Drug uptake in [5] of 55.6 ng/g. Further, the CLint scaled at 1 µM in data set [6] came to 2.6 mL/min/kg; in [11], 8.3 mL/min/kg. Moreover, the concentration for half-maximal inhibition (IC50) on Cytochrome P450 1A2 is greater than 30 µM. Further, in data set [8], the Kp amounted to 0.08. Also, in data set [9], the Cp is 690 ng/mL.
As to `Fc1ccc(Nc2n[nH]c3cccnc23)cc1Cl`, in the data set with Rattus norvegicus, the outcome was Active.
With `c1cnc2c(Nc3ccc4c(C5CCCC5)noc4c3)n[nH]c2n1`, the EC50 was 0.518 µM in [1] and 0.514 µM in data set [3]. The %max in data set [2] was 85.5%; in data set [10] it was 102%. Also, the values for the fraction unbound at 4 h in data set [4] and in [7] were 0.013 and 0.008, respectively. In [5], this compound displayed a Drug uptake of 145 ng/g. The CLint scaled at 1 µM in data set [6] amounted to 42.3 mL/min/kg; in data set [11], 281 mL/min/kg. Further, the half-life in [12] is 45.9 min. Also, the clearance in data set [13] was found to be 23.2 mL/min/kg. Besides, the IC50 on Cytochrome P450 1A2 came out at 3 µM. In addition, the Kp in data set [8] came out at 1.2. Besides, the Cp in [9] was determined as 117 ng/mL.

The EC50 is the concentration needed to bring the measured effect to its halfway point. One may read the fraction unbound as the share of the substance not bound to proteins or other matrix. The term IC50 denotes the concentration needed to halve the response being measured. As a reminder, the Kp is tissue or fluid exposure divided by exposure in the circulation. Broadly, the half-life is the time in which the quantity being followed falls by half. As a reminder, the clearance is the volume of plasma or blood freed of the substance per unit of time. A lower clearance goes with inefficient removal.

Values taken from ChEMBL document CHEMBL4308847, “Discovery, Structure-Activity Relationship, and Biological Characterization of a Novel Series of 6-((1 H-Pyrazolo[4,3- b]pyridin-3-yl)amino)-benzo[ d]isothiazole-3-carboxamides as Positive Allosteric Modulators of the Metabotropic Glutamate Receptor 4 (mGlu4)” (J Med Chem, 2018).
